Only some compounds are listed: those with a hit (about 4.7% of all), similar ones and a draw of the others.
aSyn UTR inh – MLPCN primary screen, SNCA 5' untranslated region; alpha-synuclein 5'UTR reporter, inhibitor activity; inhibition, % (tested at 7.5 µM); 300,000 compounds, 0.82% hits; AID 1813, 2009; in the data active = inhibition above about 60%;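 note: H4 neuroglioblastoma cells stably carrying SNCA 5'UTR luciferase fusion; 0% = DMSO wells and 100% = positive control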
Jurkat NFkB inh – inhibitors of induced NF-kB luciferase reporter, primary screen, TCR NF-kB activation inhibitor project, cell-based, luminescence, uHTS. Jurkat, PMA/ionomycin-induced NF-kB luciferase reporter. AID 435003, 2010. inhibition, % at 4 µM. 330,000 compounds, 0.53% hits; in the data active = inhibition above about 50%
IMP-1 inhibitor – IMP-1 metallo-beta-lactamase inhibitors, primary screen, biochemical, epi-absorbance readout, Pseudomonas aeruginosa enzyme. metallo-beta-lactamase IMP-1 (Pseudomonas aeruginosa). inhibition, % at 5.6 µM. 290,000 compounds, 0.45% hits. purified IMP-1, nitrocefin hydrolysis, epi-absorbance fluorescence. AID 1556, 2009;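 active = inhibition above the mean plus 3 SD of all compounds in the same screening run, cut at about 4.5% in these data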;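 note: 0% = IMP-1 with DMSO and 100% = DMSO wells lacking enzyme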
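system = purified recombinant IMP-1 beta-lactamase | amount = 0.2 nM IMP-1, as dispensed | medium = HEPES buffer pH 7.1 with ZnSO4 and Brij 35 | times = 25 °C, 15 min preincubation, 25 min reaction | detection = plate fluorescence quenching by hydrolysis product, ex 480/em 530 nm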
VIM-2 inh – VIM-2 metallo-beta-lactamase inhibitors, primary screen, biochemical, epi-absorbance readout, Pseudomonas aeruginosa enzyme | purified VIM-2, nitrocefin hydrolysis, epi-absorbance fluorescence | 290,000 compounds, 0.89% hits | inhibition, % at 5.6 µM;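 active = inhibition above the mean of all tested compounds plus 3 SD, cutoff set per screening run, cut at about 7.5% in these data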;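 note: red hydrolysis product quenches plate fluorescence so inhibitors raise well fluorescence; 0% = enzyme with DMSO and 100% = DMSO without enzyme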
Mdm2 MdmX PPI – inhibitors of human Mdm2-MdmX association, primary screen, cell-based, luminescence, split luciferase, SaOS-2, uHTS; inhibition, % at 8 µM; Protein Mdm4 (Homo sapiens) + E3 ubiquitin-protein ligase Mdm2 (Homo sapiens), …; SaOS-2 split-luciferase Mdm2/MdmX complementation; AID 485346, 2010; 330,000 compounds, 3% hits;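 active = inhibition of at least 50% at 8 µM in the primary screen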
697 NFkB inh – inhibitors of PMA/ionomycin-induced NF-kB reporter, 697 cells, primary screen, B-cell NF-kB inhibitor project, cell-based, luminescence, uHTS | 697 B-cell NF-kB luciferase reporter, 16 h | inhibition, % at 4 µM | 330,000 compounds, 0.33% hits | AID 435022, 2010; in the data active = inhibition above about 35%
Mdm2-MdmX conf – Mdm2-MdmX complex disruptors, retested hits, confirmation, luminescence, single concentration; inhibition, % at 8 µM; shares compounds with Mdm2 MdmX PPI; Mdm2-MdmX binding, luminescent assay; AID 489028, 2010; 10,000 compounds, 55% hits; in the data active = inhibition above about 40%
Full FLuc ctr – full-length luciferase signal inhibition, confirmation, counter-screen for Mdm2/MdmX interaction inhibitor project, cell-based, single concentration, SaOS-2; shares compounds with Mdm2 MdmX PPI; inhibition, % at 8 µM; 6,200 compounds, 77% hits; SaOS-2 full-length luciferase counterscreen, luminescence;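 active = mean inhibition at 8 µM reaching about 37%, which flags the compound as non-specific, limit read from the data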;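 note: p53-null SaOS-2 cells with luciferase driven by a doxycycline-inducible promoter; compound on cells about two nights before reading with doxycycline added after day one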
An asterisk follows results filed as active; / = no result shown.

SMILES	aSyn UTR inh	Jurkat NFkB inh	IMP-1 inhibitor	VIM-2 inh	Mdm2 MdmX PPI	697 NFkB inh	Mdm2-MdmX conf	Full FLuc ctr
CCC1(c2ccccc2)NC(=O)N(CC(=O)N(C)CC(=O)Nc2ccc(F)c(F)c2F)C1=O (configuration not stated)	14.9	-5.4	/	/	13.3	2.5	/	/
COc1ccc(C(C)NC(=O)CC23CC4CC(CC(C4)C2)C3)cc1 (configuration not stated)	-5.5	-4.4	-2.7	-1.8	21.2	-10.3	/	/
CC1CCCCN1S(=O)(=O)c1ccc(C(=O)N(CCCN(C)C)c2nc3ccc(Br)cc3s2)cc1 (configuration not stated)	67.0*	0.7	0.7	-0.8	76.8*	-62.6	33.0	60.8*
COc1ccc(/C=N/Nc2cc(N3CCCC3)nc(N3CCCC3)n2)cc1	11.9	31.1	-3.5	-2.6	77.1*	-32.0	20.4	/
CCCN1C(=O)/C(=C/c2ccc(C)s2)SC1=Nc1ccc(OC)cc1	15.4	7.4	-3.6	-3.9	9.9	17.1	/	/
Cc1ccc(-n2c(=O)c3ccc(C(=O)NCc4ccco4)cc3n(Cc3ccccc3C#N)c2=O)cc1	19.2	-21.9	1.6	1.2	28.8	9.3	/	/
CC(=O)N1CCC2(CC1)C/C(=N\NC(=S)Nc1ccc(C)cc1)c1cc(O)ccc1O2	19.5	-10.1	-4.4	-3.1	74.7*	27.1	40.0*	93.0*
CC(C)NC(=O)COc1coc(CN2CCN(c3ccccc3F)CC2)cc1=O	-0.6	15.8	0.7	0.5	15.1	-4.8	/	/
O=C(O)CC/C(=C\c1cccc(NC(=O)c2ccccc2Cl)c1)c1nc2ccccc2s1	10.7	-0.4	-1.0	0.3	0.2	3.3	/	/
O=C(CSc1ccc2c(c1)OCCO2)Nc1ccc(Br)cn1	11.2	-5.9	-1.1	-0.8	64.4*	-9.8	18.6	/
COc1ccc(C(CC(=O)c2ccc(C)cc2)C(C#N)C#N)cc1OC (configuration not stated)	-14.3	5.7	-3.4	-2.1	55.7*	18.9	44.2*	47.0*
Cc1cc(C)cc(N2Cc3ccccc3C2)c1	-30.5	-17.9	-3.3	-1.8	9.6	-0.2	/	/
C=CCNC(=S)N/N=C/c1cn(-c2ccccc2)nc1-c1ccc(OC)cc1	-16.1	-10.5	2.8	-2.0	50.7*	-15.7	15.9	/
O=C(Nc1ccc(Nc2ccncc2)cc1)c1ccc([N+](=O)[O-])cc1	-23.2	40.0	-1.2	-2.8	100.3*	-36.3	35.5	12.7
COc1ccc(N2CCN(C(=O)Cn3cnc4c(cnn4-c4ccc(C)cc4)c3=O)CC2)cc1	19.7	-23.8	-3.4	-3.4	61.2*	17.6	-6.8	/
CCc1ccccc1NC(=O)C1CCCN1C(=O)NCc1ccccc1 (configuration not stated)	5.6	-0.8	0.1	-0.5	-2.3	2.9	/	/
Cc1nn(CC(=O)Nc2cccc(Cl)c2)c(=O)c2cc(-c3ccccc3)nn12	27.7	10.2	-2.8	-4.6	55.6*	14.1	12.0	/
Cc1cc(Nc2ccccc2C(=O)O)nc2nc3ccccc3c(=O)n12	13.7	-7.1	0.7	-1.9	-0.8	0.1	/	/
N#C/C(=C/c1ccc(Br)o1)C(N)=S	-13.2	10.0	0.5	-3.2	75.5*	8.5	42.6*	63.5*
O=S(=O)(NCc1ccc(F)cc1)c1ccc(-c2cnc(C3CC3)o2)cc1	2.3	12.1	-4.5	-2.2	31.7	-19.0	/	/
O=C(Nc1ccc(F)cc1)Nc1sccc1-c1nc2ccccc2s1	44.5	-26.8	-4.8	-4.5	68.2*	-6.1	35.5	68.6*
O=C(Nc1cccc(-c2csc(Nc3ccc(Cl)cc3)n2)c1)c1cc([N+](=O)[O-])cc(C(F)(F)F)c1	-72.0	-0.4	/	/	84.6*	13.8	28.2	/
Cc1[nH]c2ccccc2c1C(c1ccccn1)N1CCCC1 (configuration not stated)	2.4	13.1	-1.2	-2.6	30.9	22.6	/	/
N#C/C(=C\c1c(Cl)cccc1Cl)c1nc2ccccc2o1	-9.8	-10.2	-2.0	-3.1	82.5*	-11.5	36.4	/
COc1ccccc1N1CC(C(=O)Nc2nnc(SCc3ccccn3)s2)CC1=O (configuration not stated)	-21.1	15.5	-1.1	-1.5	2.3	0.5	/	/
SMILES	aSyn UTR inh	Jurkat NFkB inh	IMP-1 inhibitor	VIM-2 inh	Mdm2 MdmX PPI	697 NFkB inh	Mdm2-MdmX conf	Full FLuc ctr
CCCCn1c(N)c(N(Cc2ccccc2OC)C(=O)CCC(C)C)c(=O)[nH]c1=O	-27.0	-8.2	-2.9	-2.5	18.8	-11.1	/	/
O=C(/C=C/c1cccc(Cl)c1)c1ccc([N+](=O)[O-])o1	91.2*	29.0	/	/	100.3*	-14.1	99.8*	51.4*
CC(SC1=NCCS1)C(=O)Nc1nnc(-c2ccc(Br)cc2)s1 (configuration not stated)	-36.3	-11.2	-3.3	-3.3	52.2*	-46.1	18.6	/
CC(C)NC(=O)Nc1ccc2c(c1)C(=O)N([C@H](C)CO)C[C@@H](C)[C@@H](CN(C)C(=O)NC1CCCCC1)O2	/	-9.9	/	/	13.0	-3.6	/	/
C=C1C(C(=O)Nc2ccc(OC)cc2)C1C(=O)Nc1ccc(OC)cc1 (configuration not stated)	2.6	3.9	-2.7	-0.9	71.8*	-0.5	25.2	/
COc1ccccc1-n1cnc2c(c1=O)c1nc3ccccc3nc1n2-c1ccc(C)cc1	-10.1	31.5	-2.0	-2.0	55.1*	11.9	72.8*	64.6*
Cc1ccc(/C=C/C(=O)c2c(C)cc(C)[nH]c2=O)cc1	-44.5	8.0	-0.2	1.8	70.3*	4.7	44.7*	50.8*
COc1ccc(-n2nc3cc(N)c(Br)cc3n2)cc1	-164.5	31.0	-3.6	0.0	-9.9	-142.0	/	/
O=C(NCC(c1ccco1)N1CCCCC1)c1ccc([N+](=O)[O-])s1 (configuration not stated)	/	20.3	/	/	5.1	7.6	/	/
O=C1N[C@@H](Cc2ccccc2)C(=O)N2[C@H]3Nc4ccccc4[C@@]3([C@]34C[C@H]5C(=O)N[C@@H](Cc6ccccc6)C(=O)N5[C@H]3Nc3ccccc34)C[C@@H]12	47.4	20.2	/	/	52.8*	8.3	19.5	/
